Assay results: ChEMBL document CHEMBL4138074, “(Indolylalkyl)piperidine carbamates as inhibitors of fatty acid amide hydrolase (FAAH)” (Medchemcomm, 2017)

Columns and labels:
[1] = molecular target: T1, Fatty-acid amide hydrolase 1 (Rattus norvegicus, UniProt P97612); experiment: Inhibition of FAAH in rat brain microsomes assessed as reduction in enzyme-mediated 4-pyren-1-ylbutanoic acid release using N-(2-hydroxyethyl)-4-pyren-1-ylbutanamide as substrate incubated fro 60 mins by reversed phase HPLC method
T1 sequence (P97612 whole entry): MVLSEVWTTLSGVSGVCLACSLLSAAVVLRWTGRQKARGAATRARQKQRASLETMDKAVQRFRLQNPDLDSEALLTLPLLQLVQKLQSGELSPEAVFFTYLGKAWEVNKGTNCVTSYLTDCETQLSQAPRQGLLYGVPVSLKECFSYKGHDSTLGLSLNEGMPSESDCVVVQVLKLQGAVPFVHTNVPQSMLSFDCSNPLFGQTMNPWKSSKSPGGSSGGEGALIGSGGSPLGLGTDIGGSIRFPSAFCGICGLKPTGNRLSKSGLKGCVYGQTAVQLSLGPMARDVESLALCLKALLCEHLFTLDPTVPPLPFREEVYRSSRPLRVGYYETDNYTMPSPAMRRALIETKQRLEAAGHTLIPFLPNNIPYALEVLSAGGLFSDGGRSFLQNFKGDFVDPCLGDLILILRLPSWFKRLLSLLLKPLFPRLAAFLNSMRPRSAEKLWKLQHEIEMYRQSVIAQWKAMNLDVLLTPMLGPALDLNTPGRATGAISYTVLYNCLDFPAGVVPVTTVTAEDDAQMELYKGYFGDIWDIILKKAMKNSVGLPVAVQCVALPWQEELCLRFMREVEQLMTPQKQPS
Summary of the method: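 Rat brain microsomes as enzyme source; fluorogenic substrate N-(2-hydroxyethyl)-4-pyren-1-ylbutanamide, with Triton X-100 in the incubation buffer to solubilize substrate and stabilize the membrane-bound enzyme. Incubation 60 min. Released 4-pyren-1-ylbutanoic acid quantified by reversed-phase HPLC with fluorescence detection, using 6-pyren-1-ylhexanoic acid as internal standard. Product is compared with and without inhibitor. IC50 is the mean of at least two independent determinations.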

[2] = Metabolic stability in rat liver S9 fractions assessed as parent compound remaining in presence of NADPH incubated fro 30 mins by HPLC and MS-detection based method; assay type: ADME, subcellular, S9 fraction; settings: read-out: Stability
Summary of the method: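 Compound incubated with rat liver S9 fraction plus cofactor NADPH for 30 min. Parent remaining measured by reversed-phase HPLC with MS detection and expressed as percent of parent. Mean ± SD of three independent determinations.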

[3] = Metabolic stability in porcine blood plasma assessed as parent compound remaining incubated fro 30 mins by HPLC and MS-detection based method; assay type: ADME, cell-free, Sus scrofa; settings: pig, read-out: Stability
Summary of the method: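 Porcine blood plasma incubation, 30 min. Remaining parent quantified by reversed-phase HPLC with MS detection and reported as percent remaining. Mean ± SD, n = 3 independent determinations.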

| SMILES | IC50 [1] [nM] | remaining at 0.5 h [2] [%] | remaining at 0.5 h [3] [%] |
| --- | --- | --- | --- |
| COc1ccc2c(ccn2CCC2CCN(C(=O)Oc3ccccc3)CC2)c1 | 360 |  |  |
| O=C(Oc1ccccc1)N1CCC(CCCCn2ccc3ccccc32)CC1 | 180 | 78 | 87 |
| O=C(Oc1ccccc1)N1CCC(CCn2ccc3ccc(F)cc32)CC1 | 46 | 82 | 93 |
| O=C(Oc1ccccc1)N1CCN(CCn2ccc3ccc(F)cc32)CC1 | 180 |  |  |
| N#Cc1ccc2c(ccn2CCC2CCN(C(=O)Oc3ccccc3)CC2)c1 | 970 |  |  |
| CN(CCCCCn1ccc2ccc(F)cc21)C(=O)Oc1ccccc1 | 1600 | 65 | 93 |
| O=C(Oc1ccccc1)N1CCC(CCn2ccc3cccc(F)c32)CC1 | 52 |  |  |
| O=C(Oc1ccccc1)N1CCC(CCn2ccc3c(F)cccc32)CC1 | 110 |  |  |
| O=C(Oc1ccccc1)N1CCC(CCn2c3ccccc3c3ccccc32)CC1 | 410 |  |  |
| O=C(Oc1ccccc1)N1CCC(CCn2ccc3ccccc32)CC1 | 110 | 87 | 94 |
| O=C(Oc1ccccc1)N1CCN(CCn2ccc3cccnc32)CC1 | 200 |  |  |
| O=C(Oc1ccccc1)N1CCN(CCn2ccc3ccncc32)CC1 | 310 |  |  |
| O=C(Oc1ccccc1)N1CCC(CCn2ccc3cc(F)ccc32)CC1 | 130 |  |  |
| Cc1ccc2c(ccn2CCC2CCN(C(=O)Oc3ccccc3)CC2)c1 | 700 |  |  |
| O=C(Oc1ccccc1)N1CCN(CCn2ccc3cnccc32)CC1 | 790 |  |  |
| O=C(Oc1ccccc1)N1CCC(CCn2ccc3ncccc32)CC1 | 1700 |  |  |
| O=C(Oc1ccccc1)N1CCC(Cn2ccc3ccccc32)CC1 | 9800 | 63 | 93 |
| O=C(Oc1ccccc1)N1CCC(CCn2ccc3cc(Cl)ccc32)CC1 | 410 |  |  |
| O=C(Oc1ccccc1)N1CCC(CCCn2ccc3ccccc32)CC1 | 570 | 80 | 93 |
